# In ChEMBL document CHEMBL4196105, “Discovery of β-Arrestin Biased Ligands of 5-HT7R” (J Med Chem, 2018):
# pKi: −log10 of the molar value.
# Columns and labels:
# [1] = species: Homo sapiens; experiment: Selectivity index, ratio of Ki for human 5-HT3 receptor to Ki for human 5-HT7 receptor
# Method in brief: (§1)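 Selectivity index taken as Ki at the other 5-HT receptor subtype divided by Ki at 5-HT7R, each from [3H]LSD membrane binding run by the NIMH PDSP. Ki values are means of at least three experiments in triplicate.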
# [2] = species: Homo sapiens; experiment: Selectivity index, ratio of Ki for human 5-HT5A receptor to Ki for human 5-HT7 receptor; method in brief: as §1
# [3] = molecular target: CYP2D6 (Homo sapiens, UniProt P10635); experiment: Inhibition of CYP2D6 in human liver microsomes assessed as remaining activity at 10 uM using dextromethorphan as substrate preincubated for 5 mins followed by addition of NADPH generating system measured after 15 mins by LC-MS analysis; type: ADME; details: probe dextromethorphan, read-out: Activity
# Chain of CYP2D6 (P10635 whole entry): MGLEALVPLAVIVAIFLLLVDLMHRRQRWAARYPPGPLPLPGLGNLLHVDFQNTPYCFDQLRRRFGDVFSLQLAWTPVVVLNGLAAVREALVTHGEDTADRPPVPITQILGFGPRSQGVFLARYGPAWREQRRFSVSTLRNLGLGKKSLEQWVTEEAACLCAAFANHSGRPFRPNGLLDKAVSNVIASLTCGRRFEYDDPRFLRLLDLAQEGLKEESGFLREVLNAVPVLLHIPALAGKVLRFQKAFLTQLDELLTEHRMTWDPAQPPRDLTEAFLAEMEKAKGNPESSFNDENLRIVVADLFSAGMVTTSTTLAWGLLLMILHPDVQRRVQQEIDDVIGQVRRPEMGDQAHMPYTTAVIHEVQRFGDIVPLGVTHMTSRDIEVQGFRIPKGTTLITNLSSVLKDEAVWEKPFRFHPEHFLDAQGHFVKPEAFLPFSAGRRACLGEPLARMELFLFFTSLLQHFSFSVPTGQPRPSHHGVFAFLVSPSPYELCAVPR
# Method in brief: (§2)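 Human liver microsomes 0.25 mg/ml in 0.1 M phosphate, pH 7.4, with a probe cocktail: phenacetin 50 μM, diclofenac 10 μM, S-mephenytoin 100 μM, dextromethorphan 5 μM, midazolam 2.5 μM. Test compound at 10 μM versus 0 μM control. 5 min at 37 °C, then NADPH-generating system for 15 min. Acetonitrile quench; metabolites measured by LC/MS as % remaining activity.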
# [4] = molecular target: CYP2C9 (Homo sapiens, UniProt P11712); experiment: Inhibition of CYP2C9 in human liver microsomes assessed as remaining activity at 10 uM using diclofenac as substrate preincubated for 5 mins followed by addition of NADPH generating system measured after 15 mins by LC-MS analysis; type: ADME; details: probe diclofenac, read-out: Activity; method in brief: as §2
# Chain of CYP2C9 (P11712 whole entry): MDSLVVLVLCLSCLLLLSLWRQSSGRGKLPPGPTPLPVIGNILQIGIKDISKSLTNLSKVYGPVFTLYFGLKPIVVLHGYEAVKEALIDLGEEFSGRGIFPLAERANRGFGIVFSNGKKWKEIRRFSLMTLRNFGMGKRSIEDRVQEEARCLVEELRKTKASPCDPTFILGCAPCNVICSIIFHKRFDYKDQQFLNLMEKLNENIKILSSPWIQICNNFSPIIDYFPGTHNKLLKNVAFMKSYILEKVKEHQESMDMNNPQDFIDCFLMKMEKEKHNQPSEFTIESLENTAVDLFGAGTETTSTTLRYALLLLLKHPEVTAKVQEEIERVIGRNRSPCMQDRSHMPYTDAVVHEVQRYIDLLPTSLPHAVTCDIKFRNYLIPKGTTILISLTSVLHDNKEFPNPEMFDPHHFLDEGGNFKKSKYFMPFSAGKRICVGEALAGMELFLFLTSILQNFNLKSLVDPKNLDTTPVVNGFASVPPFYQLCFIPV
# [5] = molecular target: CYP2C19 (Homo sapiens, UniProt P33261); experiment: Inhibition of CYP2C19 in human liver microsomes assessed as remaining activity at 10 uM using S-mephenytoin as substrate preincubated for 5 mins followed by addition of NADPH generating system measured after 15 mins by LC-MS analysis; type: ADME; details: probe S-mephenytoin, read-out: Activity; method in brief: as §2
# Chain of CYP2C19 (P33261 whole entry): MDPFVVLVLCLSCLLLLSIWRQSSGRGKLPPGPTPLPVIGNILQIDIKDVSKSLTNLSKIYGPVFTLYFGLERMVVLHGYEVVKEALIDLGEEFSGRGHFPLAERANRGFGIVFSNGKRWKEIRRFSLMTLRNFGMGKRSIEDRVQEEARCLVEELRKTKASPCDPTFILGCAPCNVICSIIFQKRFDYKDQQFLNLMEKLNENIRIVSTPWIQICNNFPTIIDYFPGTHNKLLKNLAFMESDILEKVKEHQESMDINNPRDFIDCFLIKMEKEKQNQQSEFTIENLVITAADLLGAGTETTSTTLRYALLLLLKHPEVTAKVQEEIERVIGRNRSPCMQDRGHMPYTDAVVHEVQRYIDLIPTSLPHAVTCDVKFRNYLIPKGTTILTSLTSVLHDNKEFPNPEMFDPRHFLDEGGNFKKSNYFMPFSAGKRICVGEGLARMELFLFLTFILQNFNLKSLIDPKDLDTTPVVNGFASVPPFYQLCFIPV
# [6] = molecular target: CYP3A4 (Homo sapiens, UniProt P08684); experiment: Inhibition of CYP3A4 in human liver microsomes assessed as remaining activity at 10 uM using midazolam as substrate preincubated for 5 mins followed by addition of NADPH generating system measured after 15 mins by LC-MS analysis; type: ADME; details: probe midazolam, read-out: Activity; method in brief: as §2
# Chain of CYP3A4 (P08684 whole entry): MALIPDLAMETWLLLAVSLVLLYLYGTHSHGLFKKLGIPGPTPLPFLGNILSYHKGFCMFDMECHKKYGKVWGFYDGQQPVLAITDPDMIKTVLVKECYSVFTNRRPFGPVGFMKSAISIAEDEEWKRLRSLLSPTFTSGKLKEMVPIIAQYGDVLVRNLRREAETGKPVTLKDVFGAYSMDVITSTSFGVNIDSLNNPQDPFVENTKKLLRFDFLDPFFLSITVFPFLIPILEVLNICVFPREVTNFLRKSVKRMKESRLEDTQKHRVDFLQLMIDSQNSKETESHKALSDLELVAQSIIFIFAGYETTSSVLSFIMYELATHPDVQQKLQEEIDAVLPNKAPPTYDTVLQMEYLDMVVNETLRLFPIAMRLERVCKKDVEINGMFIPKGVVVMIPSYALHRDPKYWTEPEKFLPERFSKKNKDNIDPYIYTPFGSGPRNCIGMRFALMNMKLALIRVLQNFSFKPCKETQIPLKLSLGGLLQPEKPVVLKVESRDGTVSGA
# [7] = Stability in human liver microsomes assessed as drug recovery at 1 uM preincubated for 5 mins followed by addition of NADPH generation system and measured after 30 mins by LC-MS analysis; type: ADME, microsome; details: read-out: Drug recovery
# Method in brief: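 Human liver microsomes 0.5 mg/ml in 0.1 M phosphate, pH 7.4, with 1 μM compound. Preincubated 5 min at 37 °C, then NADPH-generating system added for 30 min at 37 °C. Acetonitrile with internal standard added to stop the reaction, centrifuged, and supernatant analysed by LC/MS as % remaining.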
# [8] = AUC (0 to infinity) in ICR mouse at 5 mg/kg, iv by LC-MS/MS analysis; type: ADME, organism-based; design: dose 5 mg/kg, time infinity, route intravenous; details: in vivo
# Method in brief: (§3)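 Male ICR mice, 7~8 weeks, 30 ± 5 g; single dose 5 mg/kg IV (n = 5) or 50 mg/kg oral (n = 4). Plasma protein-precipitated with acetonitrile containing internal standard, then LC-MS/MS. Non-compartmental analysis; AUClast by trapezoidal rule. Mean ± SD.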
# [9] = AUClast in ICR mouse at 5 mg/kg, iv by LC-MS/MS analysis; type: ADME, organism-based; design: dose 5 mg/kg, time 0 - last, route intravenous; details: in vivo; method in brief: as §3
# [10] = Tmax in ICR mouse at 5 mg/kg, iv by LC-MS/MS analysis; type: ADME, organism-based; details: in vivo; method in brief: as §3
# [11] = Clearance in ICR mouse at 5 mg/kg, iv by LC-MS/MS analysis; type: ADME, organism-based; details: in vivo; method in brief: as §3
# [12] = MRT in ICR mouse at 5 mg/kg, iv by LC-MS/MS analysis; type: ADME, organism-based; details: in vivo; method in brief: as §3
# [13] = AUC (0 to infinity) in ICR mouse at 50 mg/kg, po by LC-MS/MS analysis; type: ADME, organism-based; design: dose 50 mg/kg, time infinity, route oral; details: in vivo; method in brief: as §3
# [14] = AUClast in ICR mouse at 50 mg/kg, po by LC-MS/MS analysis; type: ADME, organism-based; design: dose 50 mg/kg, route oral, time 0 - last; details: in vivo; method in brief: as §3
# [15] = Tmax in ICR mouse at 50 mg/kg, po by LC-MS/MS analysis; type: ADME, organism-based; details: in vivo
# Method in brief: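 Male ICR mice, 7~8 weeks, 30 ± 5 g, given a single oral dose of 50 mg/kg (n = 4). Carotid-artery blood was sampled at 0, 0.25, 0.5, 1, 2, 4, 6 and 8 h. Plasma was protein-precipitated with acetonitrile containing internal standard and quantified by LC-MS/MS on a C18 gradient. Parameters came from non-compartmental analysis and are reported as mean ± SD.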
# [16] = system: Mus musculus; experiment: Sleep promoting activity in C57B1/6J mouse assessed as increase in total non-rapid eye movement sleep time at 30 mg/kg, ip measured over 8 hrs by electroencephalogram method; type: functional
# Method in brief: (§4)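 Adult male C57Bl/6J mice, 10 weeks old, with parietal EEG screw electrodes implanted under ketamine. EEG and EMG recorded for 8 h from 9 AM, starting one day before dosing as baseline. On test day, 30 mg/kg i.p. at the start of the light phase, with EEG/EMG recorded for 8 h and scored in 2-h bins. n = 6-9 per group; mean ± SEM versus vehicle.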
# [17] = system: Mus musculus; experiment: Sleep promoting activity in C57B1/6J mouse assessed as decrease in total rapid eye movement sleep time at 30 mg/kg, ip measured over 8 hrs by electroencephalogram method; type: functional; design: scale not given: the % may be the effect or the level left; method in brief: as §4
# [18] = system: Mus musculus; experiment: Toxicity in ICR mouse assessed as mortality at 50 mg/kg, po; type: organism-based; details: in vivo
# Method in brief: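 Observed in male ICR mice (7~8 weeks, 30 ± 5 g; n = 4) during a pharmacokinetic study after a single oral dose. Mice were held at 23 ± 3° and about 55% ± 10% humidity with standard feed and tap water. Blood was drawn via carotid artery from 0.25 to 8 h after dosing.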
# [19] = molecular target: 5-hydroxytryptamine receptor 7 (Homo sapiens, UniProt P34969); experiment: Displacement of [3H]LSD from human 5-HT7 receptor expressed in HEK cell membranes after 1.5 hrs by microbeta scintillation counting method
# Chain of 5-hydroxytryptamine receptor 7 (P34969 whole entry): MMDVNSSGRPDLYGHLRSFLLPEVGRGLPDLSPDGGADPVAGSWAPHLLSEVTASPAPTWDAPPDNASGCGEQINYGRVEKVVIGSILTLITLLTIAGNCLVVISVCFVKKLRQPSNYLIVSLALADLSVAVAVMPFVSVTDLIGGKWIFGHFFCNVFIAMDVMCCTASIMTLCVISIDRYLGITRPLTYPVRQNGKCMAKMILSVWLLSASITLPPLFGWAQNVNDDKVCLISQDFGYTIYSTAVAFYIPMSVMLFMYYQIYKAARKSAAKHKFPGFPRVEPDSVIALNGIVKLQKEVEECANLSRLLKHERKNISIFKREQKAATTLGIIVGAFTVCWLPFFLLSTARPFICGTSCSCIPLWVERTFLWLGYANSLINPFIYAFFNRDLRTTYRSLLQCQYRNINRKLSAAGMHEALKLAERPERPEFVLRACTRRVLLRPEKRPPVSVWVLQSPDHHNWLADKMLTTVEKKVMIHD
# [20] = species: Homo sapiens; experiment: Selectivity index, ratio of Ki for human 5-HT1A receptor to Ki for human 5-HT7 receptor; method in brief: as §1
structure (smiles),measurement,setting,value
Cc1ccc(-c2noc3c2CCNCC3)cc1,Ratio Ki,[1],26.3
same,Ratio Ki,[2],70.9
Clc1ccc(-c2n[nH]c3c2CCNCC3)cc1,"activity at 0.25 h, 10 µM",[3],75.7%
same,"activity at 0.25 h, 10 µM",[4],> 100%
same,"activity at 0.25 h, 10 µM",[5],> 100%
same,"activity at 0.25 h, 10 µM",[6],95.4%
same,"remaining at 0.5 h, 1 µM",[7],82.4%
same,AUC(0-inf),[8],5210 ng·h/mL
same,AUC(0-t),[9],4900 ng·h/mL
same,Tmax,[10],6.6 min
same,clearance,[11],16 mL/min/kg
same,MRT,[12],2.5 h
same,AUC(0-inf),[13],64300 ng·h/mL
same,AUC(0-t),[14],53700 ng·h/mL
same,Tmax,[15],1.37 h
same,Activity,[16],21.4%
same,Activity,[17],36.7%
same,Activity,[18],Non-Toxic
Fc1ccc(-c2n[nH]c3c2CCNCC3)cc1,pKi,[19],6.98
same,Ratio Ki,[20],18
